A selection: hits, their analogues and other compounds. The true share with any hit is near 4.2%.
TAAR1 antagonist: human TAAR1 antagonists, primary screen, Fluo-8 calcium fluorescence, CHO RD-HGA16 cells; AID 624466, 2012; antagonist; 360,000 compounds, 1.5% hits; Trace amine-associated receptor 1 (Homo sapiens), Q96RJ0; inhibition, % at 3 µM;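 active means inhibition above a per-plate cutoff, the mean inhibition of test compounds on that plate plus 3 SD, cut at about 49% in these data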;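 further: 0% = DMSO plus EC80 beta-PEA response and 100% = DMSO alone without agonist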
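Assay system: RD-HGA16 CHO cells with stable hTAAR1 and Gα16 / Reagent: EC80 β-phenethylamine stimulus / Doses: 3 µM, single point / Timing: dye loading 75 min at 37 °C, then 30 min room temperature / Measured by: Fluo-8 intracellular calcium dye fluorescence, real-time kinetic reads / Controls: vehicle wells and EC80 agonist wells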
TAAR1 agonist: human TAAR1 agonists, primary screen, Fluo-8 calcium fluorescence, CHO RD-HGA16 cells | Trace amine-associated receptor 1 (Homo sapiens), Q96RJ0 | vehicle wells 0%, saturating PEA agonist 100% | activation, % at 3 µM | 360,000 compounds, 0.99% hits | AID 624467, 2012;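 active means activation above the mean activation of all test compounds in the run plus 3 SD, cut at about 38% in these data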
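test system = CHO RD-HGA16 cells carrying human TAAR1 plus Gα16 | schedule = 17-24 h seeding, 75 min 37 °C dye, 30 min RT | compound dosing = 3 µM single concentration | control set = DMSO and PEA EC100 | replicates = n 1 | signal = Fluo-8 fluorescence, 5 s baseline then 140 s kinetic read | measure = percent activation vs PEA EC100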
GalR3 antag: GalR3 antagonists in HEK293 cells, primary screen, cell-based, fluorescence readout. 360,000 compounds, 0.44% hits. inhibition, % at 3 µM. Galanin receptor type 3 (Homo sapiens), O60755. HEK293 GalR3-CNG cAMP membrane potential fluorescence; galR3 body fused to GalR1 C-terminus;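 active means inhibition above the screen-wide average plus 3 SD, cut at about 13% in these data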;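 further: forskolin and galanin both at EC90 stimulate the cells; cAMP rise reported by CNG channel membrane potential dye signal; 0% = forskolin plus galanin with DMSO and 100% = forskolin alone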
OX1R antag-1: antagonists of human orexin 1 receptor (OX1R). OX1R-expressing cells, FRET antagonist read-out. 330,000 compounds, 1.8% hits. Orexin/Hypocretin receptor type 1 (Homo sapiens), O43613. inhibition, % at 6.6 µM; in the data active means inhibition mostly above about 38%, no sharp cut-off; inactive means mostly below about 40%;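 further: 0% = agonist challenge alone and 100% = reference antagonist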
Target sequence (O43613 whole entry, looked up): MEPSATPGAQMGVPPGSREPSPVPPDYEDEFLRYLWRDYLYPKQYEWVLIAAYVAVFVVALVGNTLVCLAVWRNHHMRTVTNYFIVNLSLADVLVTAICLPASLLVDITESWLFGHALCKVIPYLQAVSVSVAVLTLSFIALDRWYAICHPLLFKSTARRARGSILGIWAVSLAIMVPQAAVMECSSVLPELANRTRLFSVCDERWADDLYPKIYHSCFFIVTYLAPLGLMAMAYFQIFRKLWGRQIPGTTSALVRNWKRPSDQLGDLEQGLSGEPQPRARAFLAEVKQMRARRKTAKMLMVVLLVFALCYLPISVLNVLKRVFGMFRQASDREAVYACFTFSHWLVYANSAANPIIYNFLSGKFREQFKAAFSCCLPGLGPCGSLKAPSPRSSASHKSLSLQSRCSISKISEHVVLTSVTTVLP
OX1R antag-2: OX1R (HCRTR1) antagonists, primary screen, fluorescence, CHO/OX1R cells, Fluo-8 calcium, orexin A. Orexin/Hypocretin receptor type 1 (Homo sapiens), O43613. Fluo-8 calcium fluorescence. inhibition, % at 5 µM. 330,000 compounds, 0.43% hits;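 active means inhibition above its plate's threshold, mean inhibition of all tested compounds on the plate plus 3 SD, cut at about 37% in these data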;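 further: 0% = orexin A challenge wells and 100% = SB-334867-A antagonist wells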
CHO parental Ca: ATP-evoked calcium signal inhibitors, parental CHO, primary screen, counter-screen for OX1R antagonist project, cell-based, fluorescence, Fluo-8 calcium dye | parental CHO-K1, ATP-induced calcium, Fluo-8 fluorescence | inhibition, % at 5.6 µM | 330,000 compounds, 0.63% hits;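 active means inhibition above that plate's mean sample inhibition plus 3 SD, cut at about 26% in these data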;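 further: 0% = ATP-challenged DMSO wells and 100% = DMSO wells without ATP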
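Measured by: calcium-sensitive Fluo-8 fluorescence / Test system: CHO parental line / Controls: ATP-challenged DMSO wells low, unchallenged DMSO wells high / Measure: % inhibition / Compound: single nominal dose of 5.6 µM per compound / Replicates: single well per compound, no replicates / Reagent: ATP as calcium-mobilizing challenge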
* = called active by the depositor.

`O=C(Cn1cnc2cc([N+](=O)[O-])ccc2c1=O)NC1CCS(=O)(=O)C1` (stereo unspecified) gave TAAR1 antagonist 11, TAAR1 agonist 7, GalR3 antag -1, OX1R antag-1 63*, OX1R antag-2 -18 and CHO parental Ca -1.
For COC(=O)c1sc(NC(=O)COc2cccc(C)c2)nc1C the results were TAAR1 antagonist -3, TAAR1 agonist -1, GalR3 antag -6, OX1R antag-1 69*, OX1R antag-2 -13 and CHO parental Ca -6.
`OCCN1CCN(CC(O)COC(c2ccc(F)cc2)c2ccc(F)cc2)CC1` (stereo unspecified) gave TAAR1 antagonist -10, TAAR1 agonist 0, GalR3 antag 0, OX1R antag-1 -3, OX1R antag-2 -11 and CHO parental Ca -5.
Screening O=C(COC(=O)/C=C/c1cccc(F)c1)Nc1ccc2[nH]c(=O)[nH]c2c1 returned TAAR1 antagonist -7, TAAR1 agonist 3, GalR3 antag -5, OX1R antag-1 16, OX1R antag-2 -4 and CHO parental Ca 3.
CCOc1ccccc1Oc1coc2cc(OC(=O)c3ccco3)ccc2c1=O was read as TAAR1 antagonist 9, TAAR1 agonist 2, GalR3 antag -5, OX1R antag-1 20, OX1R antag-2 -11 and CHO parental Ca -6.
COc1ccc(-c2ncn(CCc3ccccc3OC)c2CC(C)C)cc1 was read as TAAR1 antagonist 33, TAAR1 agonist 21 and GalR3 antag -7.
For Cc1cc(C(=O)NCc2ccco2)c2ccccc2n1 the results were TAAR1 antagonist -8, TAAR1 agonist 0, GalR3 antag -4, OX1R antag-1 -2, OX1R antag-2 -14 and CHO parental Ca -5.
COc1ccc(C2NCCc3c2[nH]c2ccccc32)cc1COc1ccc(F)cc1 (stereo unspecified) was read as TAAR1 antagonist 34, TAAR1 agonist 49*, GalR3 antag -9, OX1R antag-1 -3, OX1R antag-2 19 and CHO parental Ca 32*.
`Cc1ccc(O)c(CNCCNCc2cc(C)ccc2O)c1` gave TAAR1 antagonist 9, TAAR1 agonist 21, GalR3 antag -9, OX1R antag-1 20, OX1R antag-2 -23 and CHO parental Ca -14.
Screening C/C(=N\NC(N)=S)c1ccc(-n2ccnc2)cc1 returned TAAR1 antagonist -11, TAAR1 agonist -1, GalR3 antag -4, OX1R antag-1 9, OX1R antag-2 -21 and CHO parental Ca -7.
`Cc1cccc(SC2CCN(C(=O)C3CCC(=O)N(C4CC4)C3)CC2)c1` (stereo unspecified) gave TAAR1 antagonist -12, TAAR1 agonist 0, GalR3 antag -6, OX1R antag-1 9, OX1R antag-2 3 and CHO parental Ca -7.
For COc1cccc(C(c2nnnn2Cc2ccccc2)N2CCN(C3CCCC3)CC2)c1OC (stereo unspecified) the results were TAAR1 antagonist 53*, TAAR1 agonist 24, GalR3 antag -4, OX1R antag-1 15, OX1R antag-2 -25 and CHO parental Ca 1.
`COc1ccc(-c2cc(C(=O)Nc3cc(S(=O)(=O)N4CCOCC4)ccc3N3CCOCC3)c3ccccc3n2)cc1` gave TAAR1 antagonist 54*, TAAR1 agonist 21, GalR3 antag -5, OX1R antag-1 19, OX1R antag-2 6 and CHO parental Ca 4.
For CCCC(=O)c1ccc(N2CCN(C(=O)c3ccccc3Br)CC2)c(F)c1 the results were TAAR1 antagonist 13, TAAR1 agonist 15, GalR3 antag 0, OX1R antag-1 41, OX1R antag-2 32 and CHO parental Ca 52*.
CCc1nc(N)nc(N)c1-c1ccc(N(C)Cc2ccccc2)c([N+](=O)[O-])c1 was read as TAAR1 antagonist 76*, TAAR1 agonist 39* and GalR3 antag -6.
`Cc1ccc(Cn2nnc(C(=O)Nc3cc(C)ccc3C)c2N)cc1` gave TAAR1 antagonist 34, TAAR1 agonist 48*, GalR3 antag -3, OX1R antag-1 -1, OX1R antag-2 13 and CHO parental Ca 9.
